According to PMC5667346 (Theranostics, 2017):
Ends that are not written are not given here.

Legend:
[1] = Pharmacokinetic analysis, terminal elimination half-life after i.v. injection; assay type: in vivo; details: male ICR mice, i.v. 500 μg/kg
DLS assay = assay type: physicochemical; details: 2 mg/mL in 10 mM PBS, 20°C
[2] = system: bacterial colony count in CLP-induced septic mice; assay: Bacterial count in peritoneal fluid and blood of CLP-operated mice; assay type: in vivo, mouse; details: 500 μg/kg i.v. 12 h after CLP, count at 24 h after CLP, n=10
In short: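 Polymicrobial sepsis was induced by cecal ligation and puncture (CLP). Mice received the test compound at 500 μg/kg i.v. 12 h after CLP, with untreated CLP mice as comparators. Bacterial loads in peritoneal fluid and blood were determined by counting colonies, with n = 10 per group. Data are mean ± SD from three independent experiments on different days, analysed by Mann-Whitney U test versus CLP only.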

## PEG5K-KSLW: KSLW mono-PEGylated at the N-terminal amine with monomethoxy PEG-ALD, MW 5,000 Da ({mPEG 5 kDa}-KKVVFWVKFK)
[1]
  In vivo half-life relative to that of KSLW: > 10 fold
DLS assay
  Percentage polydispersity (%Pd), DLS: 23.3%
DLS assay; filtered 0.22 μm, three repeats with 10 subruns
  Average hydrodynamic diameter (DLS): 4.2 nm
[2]
  Decrease of bacterial colony count in the blood: 90%
  Decrease of bacterial colony count in the peritoneal fluid: 70%
